{"source": "ChEMBL document CHEMBL1146364", "about": "“High-throughput assay for the identification of Hsp90 inhibitors based on Hsp90-dependent refolding of firefly luciferase” (Bioorg Med Chem, 2007)", "key": {"[1]": {"system": "SK-BR-3", "assay": "Induction of Hsp90-dependent Her2 protein degradation in Skbr3 cells after 24 hrs by ELISA", "format": "functional, cell-based", "settings": "Homo sapiens, SK-BR-3, 24 h", "outline": "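SkBr3 cells seeded at 3000/well and attached overnight, then exposed to compounds at varying concentrations for 24 h. Cell number checked under the microscope against DMSO wells. Cells then washed, fixed and permeabilized in −20 °C methanol, and blocked with 5% BSA/PBST. Probed overnight at 4 °C with rabbit anti-Her2 (1:500), then with HRP anti-rabbit IgG (1:1000) for 2 h. Read by chemiluminescence.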"}, "[2]": {"system": "SK-BR-3", "assay": "Antiproliferative activity against SkBr3 cells after 72 hrs", "format": "functional, cell-based", "settings": "Homo sapiens, SK-BR-3, 72 h", "outline": "(§1)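 Seeded at 2000 cells/well and left to attach overnight at 37 °C, 5% CO2. MCF-7 cells kept in 1:1 DMEM:Ham's F-12 with non-essential amino acids, 2 mM L-glutamine, pen/strep and 10% FBS. SkBr3 cells kept in McCoy's 5A with the same supplements. Compounds added over a range of concentrations in DMSO (1% final). After 72 h, viable cells counted by MTS/PMS. 1% DMSO wells set as 100% proliferation.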"}, "[3]": {"system": "MCF7", "assay": "Antiproliferative activity against MCF7 cells after 72 hrs", "format": "functional, cell-based", "settings": "Homo sapiens, MCF7, 72 h", "outline": "as §1"}, "[4]": {"assay": "(§2) Inhibition of Hsp90-dependent luciferase renaturation in rabbit reticulocyte after 30 mins by luciferase refolding assay", "parameters": "species or system Oryctolagus cuniculus", "outline": "(§3)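 Luciferase in stability buffer (0.5 mg/mL) heat-denatured at 41 °C for 10 min. Compound in DMSO (1 μL) mixed with cold mix (Tris pH 7.7, Mg(OAc)2, KCl, ATP, creatine phosphate), creatine phosphokinase and denatured luciferase. Started with rabbit reticulocyte lysate diluted in 20 mM Tris-HCl pH 7.4/75 mM KCl. Ran 30 min at 25 °C, then luciferin/ATP buffer added and light read over 10 s. IC50 taken against DMSO control. Triplicates, at least two experiments.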"}, "[5]": {"species_on_record": "Oryctolagus cuniculus", "assay": "as §2", "outline": "as §3"}, "[6]": {"system": "MCF7", "assay": "Induction of Her2 degradation in MCF7 cells", "format": "functional, cell-based", "settings": "Homo sapiens", "outline": "(§4)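 MCF-7 cells seeded at 1×10^6 per dish and attached overnight. Compound added at varying concentrations for 36 h at 37 °C, 5% CO2. Client protein loss assessed by western blot. Controls: GA 500 nM and DMSO.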"}, "[7]": {"system": "MCF7", "assay": "Induction of Raf1 degradation in MCF7 cells", "format": "functional, cell-based", "settings": "Homo sapiens", "outline": "as §4"}, "[8]": {"system": "MCF7", "assay": "Induction of AKT degradation in MCF7 cells", "format": "functional, cell-based", "settings": "Homo sapiens", "outline": "as §4"}}, "note": "Calls of active or inactive are those of the source. No cut-off for these calls is given here.", "data": [{"compound": "Nc1ncc(-c2cccs2)s1", "values": [{"measurement": "IC50", "setting": "[1]", "result": "> 100", "unit": "µM"}, {"measurement": "IC50", "setting": "[2]", "result": "> 100", "unit": "µM"}, {"measurement": "IC50", "setting": "[3]", "result": "> 100", "unit": "µM"}, {"measurement": "IC50", "setting": "[4]", "result": 55, "unit": "µM"}]}, {"compound": "C=CCOc1ccccc1/C=C1\\C(=O)N(c2cccc(Cl)c2)N=C1C", "values": [{"measurement": "IC50", "setting": "[1]", "result": 51.6, "unit": "µM"}, {"measurement": "IC50", "setting": "[2]", "result": 39, "unit": "µM"}, {"measurement": "IC50", "setting": "[3]", "result": 34, "unit": "µM"}, {"measurement": "IC50", "setting": "[4]", "result": 4.5, "unit": "µM"}]}, {"compound": "CCNC(=O)c1c(N)sc2c1CCCCC2", "values": [{"measurement": "IC50", "setting": "[1]", "result": 44, "unit": "µM"}, {"measurement": "IC50", "setting": "[2]", "result": 76, "unit": "µM"}, {"measurement": "IC50", "setting": "[3]", "result": 93, "unit": "µM"}, {"measurement": "IC50", "setting": "[4]", "result": 23, "unit": "µM"}]}, {"compound": "N#CC1=C(N)N2C(=C(C#N)C1c1cccs1)Sc1ccccc12", "note": "(stereo unspecified)", "values": [{"measurement": "IC50", "setting": "[1]", "result": 67, "unit": "µM"}, {"measurement": "IC50", "setting": "[2]", "result": 42, "unit": "µM"}, {"measurement": "IC50", "setting": "[3]", "result": "> 100", "unit": "µM"}, {"measurement": "IC50", "setting": "[4]", "result": 13, "unit": "µM"}]}, {"compound": "Cc1nc(N)sc1-c1csc(Nc2ccccc2)n1", "values": [{"measurement": "IC50", "setting": "[1]", "result": 61, "unit": "µM"}, {"measurement": "IC50", "setting": "[2]", "result": 55, "unit": "µM"}, {"measurement": "IC50", "setting": "[3]", "result": 44, "unit": "µM"}, {"measurement": "IC50", "setting": "[4]", "result": 15, "unit": "µM"}]}, {"compound": "CCOc1ccccc1NC(=O)CSc1ccccn1", "values": [{"measurement": "IC50", "setting": "[1]", "result": "> 100", "unit": "µM"}, {"measurement": "IC50", "setting": "[2]", "result": "> 100", "unit": "µM"}, {"measurement": "IC50", "setting": "[3]", "result": "> 100", "unit": "µM"}, {"measurement": "Activity", "setting": "[5]", "result": "inactive"}]}, {"compound": "CCOc1ccc(Nc2nc(-c3sc(NC(C)=O)nc3C)cs2)cc1", "values": [{"measurement": "Activity", "setting": "[6]", "result": "Active"}, {"measurement": "Activity", "setting": "[7]", "result": "Active"}, {"measurement": "Activity", "setting": "[8]", "result": "Active"}, {"measurement": "IC50", "setting": "[1]", "result": 12.5, "unit": "µM"}, {"measurement": "IC50", "setting": "[2]", "result": 15, "unit": "µM"}, {"measurement": "IC50", "setting": "[3]", "result": 2.1, "unit": "µM"}, {"measurement": "IC50", "setting": "[4]", "result": 1.9, "unit": "µM"}]}, {"compound": "Cc1ccc(Nc2cc(C)c(O)c(C)c2)cc1", "values": [{"measurement": "IC50", "setting": "[1]", "result": 10.9, "unit": "µM"}, {"measurement": "IC50", "setting": "[2]", "result": 15, "unit": "µM"}, {"measurement": "IC50", "setting": "[3]", "result": 9.1, "unit": "µM"}, {"measurement": "IC50", "setting": "[4]", "result": 6.7, "unit": "µM"}]}, {"compound": "Cc1c(Cc2ccccc2)sc(NC(=O)c2ccc([N+](=O)[O-])cc2)c1C(N)=O", "values": [{"measurement": "IC50", "setting": "[1]", "result": 64, "unit": "µM"}, {"measurement": "IC50", "setting": "[2]", "result": 55, "unit": "µM"}, {"measurement": "IC50", "setting": "[3]", "result": 41, "unit": "µM"}, {"measurement": "Activity", "setting": "[5]", "result": "inactive"}]}, {"compound": "COc1ccc(C(=O)/C=C(\\C)Nc2ccccc2O)cc1", "values": [{"measurement": "IC50", "setting": "[1]", "result": 21.3, "unit": "µM"}, {"measurement": "IC50", "setting": "[2]", "result": 25, "unit": "µM"}, {"measurement": "IC50", "setting": "[3]", "result": "> 100", "unit": "µM"}, {"measurement": "IC50", "setting": "[4]", "result": 15, "unit": "µM"}]}, {"compound": "COc1ccc(/C=C2/SC(=O)NC2=O)cc1OC", "values": [{"measurement": "IC50", "setting": "[1]", "result": "> 100", "unit": "µM"}, {"measurement": "IC50", "setting": "[2]", "result": "> 100", "unit": "µM"}, {"measurement": "IC50", "setting": "[3]", "result": "> 100", "unit": "µM"}, {"measurement": "IC50", "setting": "[4]", "result": 190, "unit": "µM"}]}, {"compound": "O=C(CSc1nnnn1-c1ccc(F)cc1F)Nc1ccc2c(c1)OCCO2", "values": [{"measurement": "IC50", "setting": "[1]", "result": "> 100", "unit": "µM"}, {"measurement": "IC50", "setting": "[2]", "result": "> 100", "unit": "µM"}, {"measurement": "IC50", "setting": "[3]", "result": "> 100", "unit": "µM"}, {"measurement": "IC50", "setting": "[4]", "result": 4.4, "unit": "µM"}]}, {"compound": "Cc1cc2nn(-c3ccc(Cl)cc3)nc2cc1NC(=O)C(C)C", "values": [{"measurement": "IC50", "setting": "[1]", "result": "> 100", "unit": "µM"}, {"measurement": "IC50", "setting": "[2]", "result": "> 100", "unit": "µM"}, {"measurement": "IC50", "setting": "[3]", "result": "> 100", "unit": "µM"}, {"measurement": "IC50", "setting": "[4]", "result": 0.12, "unit": "µM"}]}, {"compound": "CCOC(=O)Oc1ccc2c(c1)C(C)=CC(C)(C)N2", "values": [{"measurement": "Activity", "setting": "[6]", "result": "Active"}, {"measurement": "Activity", "setting": "[7]", "result": "Active"}, {"measurement": "Activity", "setting": "[8]", "result": "Active"}, {"measurement": "IC50", "setting": "[1]", "result": 4.4, "unit": "µM"}, {"measurement": "IC50", "setting": "[2]", "result": 2.4, "unit": "µM"}, {"measurement": "IC50", "setting": "[3]", "result": 3, "unit": "µM"}, {"measurement": "IC50", "setting": "[4]", "result": 16, "unit": "µM"}]}, {"compound": "CCc1ccc(O)c(/N=C/c2cccc(C)c2O)c1", "values": [{"measurement": "IC50", "setting": "[1]", "result": 8.9, "unit": "µM"}, {"measurement": "IC50", "setting": "[2]", "result": 9, "unit": "µM"}, {"measurement": "IC50", "setting": "[3]", "result": 25, "unit": "µM"}, {"measurement": "IC50", "setting": "[4]", "result": 7, "unit": "µM"}]}, {"compound": "Oc1ccc(O)c(SCCCCN2CCOCC2)c1", "values": [{"measurement": "IC50", "setting": "[1]", "result": 4.7, "unit": "µM"}, {"measurement": "IC50", "setting": "[2]", "result": 7.8, "unit": "µM"}, {"measurement": "IC50", "setting": "[3]", "result": 19, "unit": "µM"}, {"measurement": "IC50", "setting": "[4]", "result": 120, "unit": "µM"}]}, {"compound": "CSc1nnc2c(n1)OC=Nc1ccccc1-2", "values": [{"measurement": "IC50", "setting": "[1]", "result": "> 100", "unit": "µM"}, {"measurement": "IC50", "setting": "[2]", "result": "> 100", "unit": "µM"}, {"measurement": "IC50", "setting": "[3]", "result": "> 100", "unit": "µM"}, {"measurement": "IC50", "setting": "[4]", "result": 15, "unit": "µM"}]}, {"compound": "CC1=NN(c2ccc(Cl)cc2)C(=O)C1", "values": [{"measurement": "IC50", "setting": "[1]", "result": "> 100", "unit": "µM"}, {"measurement": "IC50", "setting": "[2]", "result": "> 100", "unit": "µM"}, {"measurement": "IC50", "setting": "[3]", "result": "> 100", "unit": "µM"}, {"measurement": "IC50", "setting": "[4]", "result": 2.1, "unit": "µM"}]}, {"compound": "COc1ccccc1CNC(=O)c1ccc(C)cc1", "values": [{"measurement": "IC50", "setting": "[1]", "result": "> 100", "unit": "µM"}, {"measurement": "IC50", "setting": "[2]", "result": "> 100", "unit": "µM"}, {"measurement": "IC50", "setting": "[3]", "result": "> 100", "unit": "µM"}, {"measurement": "IC50", "setting": "[4]", "result": 22, "unit": "µM"}]}, {"compound": "Oc1c(C(Nc2cccc(Cl)c2)c2ccncc2)ccc2cccnc12", "note": "(stereo unspecified)", "values": [{"measurement": "IC50", "setting": "[1]", "result": 33, "unit": "µM"}, {"measurement": "IC50", "setting": "[2]", "result": 23, "unit": "µM"}, {"measurement": "IC50", "setting": "[3]", "result": 4, "unit": "µM"}, {"measurement": "IC50", "setting": "[4]", "result": 36, "unit": "µM"}]}]}
